The source made the active and inactive calls. The calls are words filed in the database; no cut-off is given here.
How the values were obtained:
Ribosomal RNA A-site [1] = test: Displacement of F-NEO from human cytosolic rRNA-A site after 10 to 20 mins by fluorescence assay; type: nucleic-acid assay
Method in brief: (§1)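 A 100 nM F-NEO:A-site RNA complex in 10 mM HEPES, 50 mM NaCl, 0.04 mM EDTA, pH 7.0 was titrated with 2-fold dilutions of ligand from 20 to 0.009 μM, or from 60 or 40 μM for weaker ligands. Incubated 10-20 min at room temperature, fluorescence read at ex 485/em 525 nm. IC50 from dose-response curve fit.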

Homo sapiens [2] = species on record: Homo sapiens; test: Displacement of F-NEO from human mitochondrial rRNA-A site A1490G mutant after 10 to 20 mins by fluorescence assay relative to NEO
Method in brief: (§2)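 100 nM F-NEO:A-site complex in 10 mM HEPES, 50 mM NaCl, 0.04 mM EDTA, pH 7.0, mixed with ligand and incubated 10-20 min at room temperature. Fluorescence read at ex 485/em 525 nm, in duplicate. Percent binding was computed from the intensities of ligand-treated complex, complex without ligand, and complex with neomycin.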

Klebsiella pneumoniae = test: Antibacterial activity against Klebsiella pneumoniae NR-151410 at 6.25 uM after 15 to 20 hrs by CLSI protocol based microdilution assay relative to control; type: functional
Method in brief: (§3)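 Single-concentration screen at 6.25 μM against exponential-phase cultures, in duplicate, with NEO as reference. Enterococcus was grown in BHI broth, M. smegmatis in TS broth with 0.05% Tween 80, and all other strains in TS broth. The 1% DMSO water vehicle was added to broth (background) and culture (growth control). Incubation was 37 °C, humidified, 15-20 h. Result is percent growth inhibition.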

Enterococcus faecium = test: Antibacterial activity against NEO-intermediate sensitive Enterococcus faecium BM4105-RF at 6.25 uM after 15 to 20 hrs by CLSI protocol based microdilution assay relative to control; type: functional; method in brief: as §3
Ribosomal RNA A-site [3] = test: Displacement of F-NEO from human mitochondrial rRNA-A site after 10 to 20 mins by fluorescence assay; type: nucleic-acid assay; method in brief: as §1
Staphylococcus aureus [4] = test: Antibacterial activity against NEO-sensitive Staphylococcus aureus 25923 at 6.25 uM after 15 to 20 hrs by CLSI protocol based microdilution assay relative to control; type: functional; method in brief: as §3
Ribosomal RNA A-site [5] = test: Displacement of F-NEO from human mitochondrial rRNA-A site after 10 to 20 mins by fluorescence assay relative to NEO; type: nucleic-acid assay; set-up: concentration or dose not given beside the values; method in brief: as §2
Homo sapiens [6] = species on record: Homo sapiens; test: Displacement of F-NEO from human mitochondrial rRNA-A site C1410U mutant after 10 to 20 mins by fluorescence assay relative to NEO; set-up: concentration or dose not given beside the values; method in brief: as §2
Staphylococcus aureus [7] = test: Antibacterial activity against methicillin-resistant Staphylococcus aureus 33591 at 6.25 uM after 15 to 20 hrs by CLSI protocol based microdilution assay relative to control; type: functional
Method in brief: (§4)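 Exponential-phase cultures were exposed to 6.25 μM compound in duplicate with neomycin as reference, at 37 °C in a humidified incubator for 15-20 h. Broth and culture controls received sterile water with 1% DMSO. Percent growth inhibition was calculated against the growth and background controls.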

Escherichia coli [8] = test: Antibacterial activity against NEO-sensitive Escherichia coli harboring TolC mutant at 6.25 uM after 15 to 20 hrs by CLSI protocol based microdilution assay relative to control; type: functional; method in brief: as §4
Staphylococcus aureus [9] = test: Antibacterial activity against methicillin-resistant Staphylococcus aureus A960649 at 6.25 uM after 15 to 20 hrs by CLSI protocol based microdilution assay relative to control; type: functional; method in brief: as §4
Klebsiella oxytoca = test: Antibacterial activity against NEO-sensitive Klebsiella oxytoca HM-625 at 6.25 uM after 15 to 20 hrs by CLSI protocol based microdilution assay relative to control; type: functional; method in brief: as §3
[10] = Inhibition of AAC(6')-1e (unknown origin)
[11] = Inhibition of Eis (unknown origin)
Ribosomal RNA A-site [12] = test: Displacement of F-NEO from Escherichia coli rRNA-A site after 10 to 20 mins by fluorescence assay relative to NEO; type: nucleic-acid assay; set-up: concentration or dose not given beside the values; method in brief: as §2
Acinetobacter baumannii = test: Antibacterial activity against NEO-sensitive Acinetobacter baumannii ATCC 19606 at 6.25 uM after 15 to 20 hrs by CLSI protocol based microdilution assay relative to control; type: functional, ATCC 19606 = CIP 70.34 = JCM 6841; method in brief: as §3
Enterococcus faecalis = test: Antibacterial activity against NEO-intermediate sensitive Enterococcus faecalis ATCC 29212 at 6.25 uM after 15 to 20 hrs by CLSI protocol based microdilution assay relative to control; type: functional; method in brief: as §3
[13] = tested on: Staphylococcus epidermidis; test: Antibacterial activity against NEO-sensitive Staphylococcus epidermidis 12384 at 6.25 uM after 15 to 20 hrs by CLSI protocol based microdilution assay relative to control; type: functional; method in brief: as §3
[14] = Inhibition of AAC(2')-1c (unknown origin)
Bacillus anthracis = test: Antibacterial activity against NEO-sensitive Bacillus anthracis BA852 at 6.25 uM after 15 to 20 hrs by CLSI protocol based microdilution assay relative to control; type: functional; method in brief: as §4
Streptococcus pyogenes = test: Antibacterial activity against NEO-resistant Streptococcus pyogenes C203 at 6.25 uM after 15 to 20 hrs by CLSI protocol based microdilution assay relative to control; type: functional; method in brief: as §4
Pseudomonas aeruginosa = test: Antibacterial activity against NEO-resistant Pseudomonas aeruginosa 27853 at 6.25 uM after 15 to 20 hrs by CLSI protocol based microdilution assay relative to control; type: functional; method in brief: as §4
Escherichia coli [15] = test: Antibacterial activity against NEO-sensitive Escherichia coli ATCC 25922 at 6.25 uM after 15 to 20 hrs by CLSI protocol based microdilution assay relative to control; type: functional; method in brief: as §3
[16] = Inhibition of APH(3')-1a (unknown origin)
Ribosomal RNA A-site [17] = test: Displacement of F-NEO from human cytosolic rRNA-A site after 10 to 20 mins by fluorescence assay relative to NEO; type: nucleic-acid assay; set-up: concentration or dose not given beside the values; method in brief: as §2
[18] = Displacement of F-NEO from human mitochondrial rRNA-A site C1410U mutant after 10 to 20 mins by fluorescence assay; method in brief: as §1
[19] = Inhibition of AAC(3)-4 (unknown origin)
Staphylococcus aureus [20] = test: Antibacterial activity against methicillin-resistant Staphylococcus aureus SU-5 at 6.25 uM after 15 to 20 hrs by CLSI protocol based microdilution assay relative to control; type: functional; method in brief: as §4
[21] = tested on: Mycolicibacterium smegmatis; test: Antibacterial activity against NEO-sensitive Mycobacterium smegmatis at 6.25 uM after 15 to 20 hrs by CLSI protocol based microdilution assay relative to control; type: functional; method in brief: as §3
Staphylococcus aureus [22] = test: Antibacterial activity against NEO-sensitive Staphylococcus aureus harboring NorA mutant at 6.25 uM after 15 to 20 hrs by CLSI protocol based microdilution assay relative to control; type: functional; method in brief: as §4
[23] = Inhibition of APH(2\")-1a (unknown origin)
Staphylococcus aureus [24] = test: Antibacterial activity against methicillin-resistant Staphylococcus aureus M0602 at 6.25 uM after 15 to 20 hrs by CLSI protocol based microdilution assay relative to control; type: functional; method in brief: as §4
Ribosomal RNA A-site [25] = test: Displacement of F-NEO from Escherichia coli rRNA-A site after 10 to 20 mins by fluorescence assay; type: nucleic-acid assay; method in brief: as §1

SMILES | IC50 (Ribosomal RNA A-site [1]) [nM] | inhibition (Homo sapiens [2]) [%] | Activity (Klebsiella pneumoniae) [%] | Activity (Enterococcus faecium) [%] | IC50 (Ribosomal RNA A-site [3]) [nM] | Activity (Staphylococcus aureus [4]) [%] | inhibition (Ribosomal RNA A-site [5]) [%] | inhibition (Homo sapiens [6]) [%] | Activity (Staphylococcus aureus [7]) [%] | Activity (Escherichia coli [8]) | Activity (Staphylococcus aureus [9]) [%] | Activity (Klebsiella oxytoca) [%] | inhibition [10] | inhibition [11] | inhibition (Ribosomal RNA A-site [12]) [%] | Activity (Acinetobacter baumannii) [%] | Activity (Enterococcus faecalis) [%] | Activity [13] [%] | inhibition [14] | Activity (Bacillus anthracis) | other results
NC[C@@H]1O[C@H](O[C@H]2[C@@H](O)[C@H](O[C@@H]3[C@@H](O)[C@H](N)C[C@H](N)[C@H]3O[C@H]3O[C@H](CN)[C@@H](O)[C@H](O)[C@H]3N)O[C@@H]2CNC(=O)Cc2ccc3ccc4cccc5ccc2c3c45)[C@H](N)[C@@H](O)[C@@H]1O | 375 | 22 | 10 | 0 | 339 | 30 | 47 | 73 | 27 | inactive | 15 | 5 | Active | Active | 33 | 6 | 12 | 15 | Active | inactive | Activity (Streptococcus pyogenes): inactive; Activity (Pseudomonas aeruginosa): 19%; Activity (Escherichia coli [15]): 7%; inhibition [16]: Active; inhibition (Ribosomal RNA A-site [17]): 38%; IC50 [18]: 274 nM; inhibition [19]: Active; Activity (Staphylococcus aureus [20]): inactive; Activity [21]: 38%; Activity (Staphylococcus aureus [22]): inactive; inhibition [23]: Active; Activity (Staphylococcus aureus [24]): inactive; IC50 (Ribosomal RNA A-site [25]): 303 nM
NC[C@@H]1O[C@H](O[C@H]2[C@@H](O)[C@H](O[C@@H]3[C@@H](O)[C@H](N)C[C@H](N)[C@H]3O[C@H]3O[C@H](CN)[C@@H](O)[C@H](O)[C@H]3N)O[C@@H]2CSCCNC(=S)NCCCCCCNC(=O)CCCc2ccc3ccc4cccc5ccc2c3c45)[C@H](N)[C@@H](O)[C@@H]1O | 252 | 58 | 33 | 18 | 235 | 98 | 70 | 91 | 47 | 100% | 87 | 21 | Active | Active | 64 | 8 | 51 | 80 | Active | 100% | Activity (Streptococcus pyogenes): inactive; Activity (Pseudomonas aeruginosa): 14%; Activity (Escherichia coli [15]): 11%; inhibition [16]: Active; inhibition (Ribosomal RNA A-site [17]): 75%; IC50 [18]: 180 nM; inhibition [19]: Active; Activity (Staphylococcus aureus [20]): 0%; Activity [21]: 61%; Activity (Staphylococcus aureus [22]): 100%; inhibition [23]: Active; Activity (Staphylococcus aureus [24]): 0%; IC50 (Ribosomal RNA A-site [25]): 254 nM

— ChEMBL document CHEMBL4330087, “Synthesis, antimicrobial activity, attenuation of aminoglycoside resistance in MRSA, and ribosomal A-site binding of pyrene-neomycin conjugates” (Eur J Med Chem, 2019)
